From ChEMBL document CHEMBL1130007, “Carbocyclic oxetanocins lacking the C-3' methylene” (1997)
Converted amounts (≈) assume the structure as drawn.

Legend:
Type in all cases: functional
E6SM [1] = assay: Minimum inhibitory conc. for 50% inhibition of TK HSV-1 (B2006) virus induced cytopathicity in E6SM cells; conditions: Homo sapiens
How it was run: (§1)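 Confluent E6SM or Vero monolayers were infected with 100 CCID50 of virus and allowed 1 h of adsorption. Residual virus was then removed. Cultures were incubated with compound in serial dilutions (400, 200, 100, ... µg/mL). Cytopathicity was scored when it was complete in the untreated infected controls.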

E6SM [2] = assay: Minimum inhibitory conc. for 50% inhibition of HSV-2 (196) virus induced cytopathicity in E6SM cells; conditions: Homo sapiens; how it was run: as §1
E6SM [3] = assay: Minimum inhibitory conc. for 50% inhibition of HSV-2 (G) virus induced cytopathicity in E6SM cells; conditions: Homo sapiens; how it was run: as §1
E6SM [4] = assay: Minimum inhibitory conc. for 50% inhibition of HSV-1 (F) virus induced cytopathicity in E6SM cells; conditions: Homo sapiens; how it was run: as §1
HEL [5] = assay: Minimum inhibitory conc. for 50% inhibition of TK-VZV (YS/R) virus plaque formation in HEL cells; conditions: Homo sapiens
E6SM [6] = assay: Minimum inhibitory conc. for 50% inhibition of HSV-1 (McIntyre) virus induced cytopathicity in E6SM cells; conditions: Homo sapiens
E6SM [7] = assay: Minimum inhibitory conc. for 50% inhibition of alteration of morphology in E6SM cells; conditions: Homo sapiens
How it was run: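 Toxicity in E6SM, HeLa or Vero cultures was judged by microscopically visible alteration of normal cell morphology. The value is the concentration producing this alteration (50%).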

E6SM [8] = assay: Minimum inhibitory conc. for 50% inhibition of vaccinia virus induced cytopathicity in E6SM cells; conditions: Homo sapiens
HEL [9] = assay: Minimum inhibitory conc. for 50% inhibition of growth in HEL cells; conditions: Homo sapiens
How it was run: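 HEL cell cytotoxicity was measured as inhibition of normal cell growth. The value is the concentration inhibiting growth by 50%.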

HEL [10] = assay: Minimum inhibitory conc. for 50% inhibition of VZV (OKA) virus plaque formation in HEL cells; conditions: Homo sapiens
E6SM [11] = assay: Minimum inhibitory conc. for 50% inhibition of HSV-1 (KOS) virus induced cytopathicity in E6SM cells; conditions: Homo sapiens
E6SM [12] = assay: Minimum inhibitory conc. for 50% inhibition of vesicular stomatitis virus induced cytopathicity in E6SM cells; conditions: Homo sapiens
HEL [13] = assay: Minimum inhibitory conc. for 50% inhibition of TK VZV (07/1) virus plaque formation in HEL cells; conditions: Homo sapiens
HEL [14] = assay: Minimum inhibitory conc. for 50% inhibition of VZV (YS) virus plaque formation in HEL cells; conditions: Homo sapiens
E6SM [15] = assay: Minimum inhibitory conc. for 50% inhibition of HSV-2 (Lyons) virus induced cytopathicity in E6SM cells; conditions: Homo sapiens; how it was run: as §1
HEL [16] = assay: Minimum inhibitory conc. for 50% inhibition of CMV (AD-169) virus plaque formation in HEL cells; conditions: Homo sapiens
How it was run: (§2)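 HEL cell cultures were inoculated with 100 CCID50 of virus and allowed 1 h of adsorption. Residual virus was then removed. Cultures were incubated with compound at graded concentrations (400, 200, 100, ... µg/mL). Read-out was virus plaque formation, scored when the infected controls were fully affected. The value is the concentration reducing plaque formation by 50%.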

HEL [17] = assay: Minimum inhibitory conc. for 50% inhibition of CMV (Davis) virus plaque formation in HEL cells; conditions: Homo sapiens; how it was run: as §2
Vero [18] = assay: Minimum inhibitory conc. for 50% inhibition of Parainfluenza-3 virus induced cytopathicity in Vero cells; conditions: Chlorocebus sabaeus; how it was run: as §1
HeLa [19] = assay: Minimum inhibitory conc. for 50% inhibition of vesicular stomatitis virus induced cytopathicity in HeLa cells; conditions: Homo sapiens
HeLa [20] = assay: Minimum inhibitory conc. for 50% inhibition of coxsackie B4 virus induced cytopathicity in HeLa cells; conditions: Homo sapiens
HeLa [21] = assay: Minimum inhibitory conc. for 50% inhibition of Polio-1 virus induced cytopathicity in HeLa cells; conditions: Homo sapiens
Vero [22] = assay: Minimum inhibitory conc. for 50% inhibition of Reo-1 virus induced cytopathicity in Vero cells; conditions: Chlorocebus sabaeus; how it was run: as §1
HeLa [23] = assay: Minimum inhibitory conc. for 50% inhibition of morphology […] in HeLa cells; conditions: Homo sapiens
Vero [24] = assay: Minimum inhibitory conc. for 50% inhibition of alteration of morphology in Vero cells; conditions: Chlorocebus sabaeus
Vero [25] = assay: Minimum inhibitory conc. for 50% inhibition of forest virus induced cytopathicity in Vero cells; conditions: Chlorocebus sabaeus; how it was run: as §1
Vero [26] = assay: Minimum inhibitory conc. for 50% inhibition of Sindbis virus induced cytopathicity in Vero cells; conditions: Chlorocebus sabaeus; how it was run: as §1

## O=c1[nH]c(=O)n([C@H]2C[C@H](O)[C@@H](CO)O2)cc1/C=C/Br [BRIVUDINE]
E6SM [1]
  MIC: 7 µg/mL (≈ 21 µM)
E6SM [2]
  MIC: > 200 µg/mL
E6SM [3]
  MIC: > 200 µg/mL
E6SM [4]
  MIC: 0.01 µg/mL (≈ 0.03 µM)
HEL [5]
  MIC: > 50 µg/mL
E6SM [6]
  MIC: 0.007 µg/mL (≈ 0.021 µM)
E6SM [7]
  MIC: > 400 µg/mL
E6SM [8]
  MIC: 0.07 µg/mL (≈ 0.21 µM)
HEL [9]
  MIC: 150 µg/mL (≈ 450 µM)
HEL [10]
  MIC: 0.0008 µg/mL (≈ 0.0024 µM)
E6SM [11]
  MIC: 0.004 µg/mL (≈ 0.012 µM)
E6SM [12]
  MIC: > 200 µg/mL
HEL [13]
  MIC: 5 µg/mL (≈ 15 µM)
HEL [14]
  MIC: 0.002 µg/mL (≈ 0.006 µM)
E6SM [15]
  MIC: 100 µg/mL (≈ 300 µM)

## Nc1nc2c(ncn2COCCO)c(=O)[nH]1 [ACYCLOVIR]
E6SM [1]
  MIC: 70 µg/mL (≈ 311 µM)
E6SM [3]
  MIC: 0.07 µg/mL (≈ 0.311 µM)
E6SM [7]
  MIC: 400 µg/mL (≈ 1780 µM)
E6SM [8]
  MIC: > 200 µg/mL
HEL [9]
  MIC: > 200 µg/mL
E6SM [11]
  MIC: 0.04 µg/mL (≈ 0.178 µM)
E6SM [12]
  MIC: > 200 µg/mL

## Nc1nc2c(ncn2COC(CO)CO)c(=O)[nH]1 [GANCICLOVIR]
HEL [16]
  MIC: 1.5 µg/mL (≈ 5.88 µM)
HEL [17]
  MIC: 0.13 µg/mL (≈ 0.509 µM)

## Nc1ccn(C[C@@H](CO)OCP(=O)(O)O)c(=O)n1.O.O [CIDOFOVIR]
HEL [16]
  MIC: 0.06 µg/mL
HEL [17]
  MIC: 0.07 µg/mL

## NC(=O)c1ncn([C@@H]2O[C@H](CO)[C@@H](O)[C@H]2O)n1 [RIBAVIRIN]
Vero [18]
  MIC: 70 µg/mL (≈ 287 µM)
HeLa [19]
  MIC: 4 µg/mL (≈ 16.4 µM)
HeLa [20]
  MIC: 70 µg/mL (≈ 287 µM)
HeLa [21]
  MIC: 70 µg/mL (≈ 287 µM)
Vero [22]
  MIC: 70 µg/mL (≈ 287 µM)
HeLa [23]
  MIC: > 200 µg/mL
Vero [24]
  MIC: > 400 µg/mL
Vero [25]
  MIC: 300 µg/mL (≈ 1230 µM)
Vero [26]
  MIC: 150 µg/mL (≈ 614 µM)
